Results taken from ChEMBL document CHEMBL5058577, “EUbOPEN Chemogenomics Library 2 (Multiplex)” (2022).

System: Fibroblast
Assay: Multiplex assay against human fibroblast
Type: toxicity, cell-based
Method in brief: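 Cells stained live at seeding with Hoechst33342, BioTracker Green Microtubule Cytoskeleton Dye, MitoTracker Red and Annexin V Alexa Fluor 680 were imaged on a CQ1 microscope at 37°C and 5% CO2 after compound addition. Their classification by CellPathfinder machine-learning gating ran from Hoechst high-intensity objects versus normal cells, to healthy, pyknosed or fragmented nuclei among normal cells, to mitotic or apoptotic among pyknosed cells. Tubulin, mitochondrial-mass and membrane-permeability phenotypes are per cents of healthy-nucleus cells.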

[1] = 12 h, 1 µM, compound concentration 1 uM, replicate 1
[2] = 12 h, 1 µM, compound concentration 1 uM, replicate 2
[3] = 12 h, 10 µM, compound concentration 10 uM, replicate 1
[4] = 12 h, 10 µM, compound concentration 10 uM, replicate 2
[5] = 24 h, 1 µM, compound concentration 1 uM, replicate 1
[6] = 24 h, 1 µM, compound concentration 1 uM, replicate 2
[7] = 24 h, 10 µM, compound concentration 10 uM, replicate 1
[8] = 24 h, 10 µM, compound concentration 10 uM, replicate 2
[9] = 48 h, 1 µM, compound concentration 1 uM, replicate 1
[10] = 48 h, 1 µM, compound concentration 1 uM, replicate 2
[11] = 48 h, 10 µM, compound concentration 10 uM, replicate 1
[12] = 48 h, 10 µM, compound concentration 10 uM, replicate 2

CSCC[C@H](NC=O)C(=O)N[C@@H](CC(C)C)C(=O)N[C@@H](Cc1ccccc1)C(=O)O
Population Fragmented Nuclei (%) [1]: 18%
Population Healthy Nuclei (%) [1]: 69%
Population Mitochondria Different-Phenotype (%) [1]: 3%
Population Tubulin-Different-Phenotype (%) [1]: 26%
Total Cell Count [1]: 182
Population Fragmented Nuclei (%) [2]: 29%
Population Healthy Nuclei (%) [2]: 51%
Population Mitochondria Different-Phenotype (%) [2]: 4%
Population Tubulin-Different-Phenotype (%) [2]: 39%
Total Cell Count [2]: 175
Population Mitochondria Different-Phenotype (%) [3]: 5%
Population Tubulin-Different-Phenotype (%) [3]: 24%
Total Cell Count [3]: 112
Population Fragmented Nuclei (%) [4]: 27%
Population Healthy Nuclei (%) [4]: 39%
Population Hoechst High Intensity Objects (%) [4]: 38%
Population Membrane Permeable-Phenotype (%) [4]: 9%
Population Mitochondria Different-Phenotype (%) [4]: 3%
Population Normal (%) [4]: 61%
Population Tubulin-Different-Phenotype (%) [4]: 35%
Total Cell Count [4]: 315
Population Healthy Nuclei (%) [5]: 73%
Population Mitochondria Different-Phenotype (%) [5]: 4%
Population Tubulin-Different-Phenotype (%) [5]: 18%
Total Cell Count [5]: 173
Population Fragmented Nuclei (%) [6]: 35%
Population Healthy Nuclei (%) [6]: 46%
Population Hoechst High Intensity Objects (%) [6]: 7%
Population Mitochondria Different-Phenotype (%) [6]: 9%
Population Normal (%) [6]: 92%
Population Tubulin-Different-Phenotype (%) [6]: 43%
Total Cell Count [6]: 179
Population Fragmented Nuclei (%) [7]: 19%
Population Membrane Permeable-Phenotype (%) [7]: 3%
Population Mitochondria Different-Phenotype (%) [7]: 7%
Population Tubulin-Different-Phenotype (%) [7]: 25%
Total Cell Count [7]: 107
Population Healthy Nuclei (%) [8]: 38%
Population Hoechst High Intensity Objects (%) [8]: 32%
Population Mitochondria Different-Phenotype (%) [8]: 10%
Population Normal (%) [8]: 67%
Population Tubulin-Different-Phenotype (%) [8]: 47%
Total Cell Count [8]: 230
Population Fragmented Nuclei (%) [9]: 16%
Population Healthy Nuclei (%) [9]: 69%
Population Mitochondria Different-Phenotype (%) [9]: 1%
Population Tubulin-Different-Phenotype (%) [9]: 21%
Total Cell Count [9]: 184
Population Fragmented Nuclei (%) [10]: 36%
Population Healthy Nuclei (%) [10]: 47%
Population Mitochondria Different-Phenotype (%) [10]: 8%
Population Tubulin-Different-Phenotype (%) [10]: 54%
Total Cell Count [10]: 174
Population Fragmented Nuclei (%) [11]: 18%
Population Mitochondria Different-Phenotype (%) [11]: 4%
Population Tubulin-Different-Phenotype (%) [11]: 24%
Total Cell Count [11]: 110
Population Healthy Nuclei (%) [12]: 44%
Population Hoechst High Intensity Objects (%) [12]: 29%
Population Membrane Permeable-Phenotype (%) [12]: 4%
Population Mitochondria Different-Phenotype (%) [12]: 1%
Population Normal (%) [12]: 70%
Population Tubulin-Different-Phenotype (%) [12]: 47%
Total Cell Count [12]: 231

CCCn1c(=O)c2[nH]c(C3CCCC3)nc2n(CCC)c1=O [1,3-DIPROPYL-8-CYCLOPENTYLXANTHINE [DPCPX]]
Population Apoptotic (%) [1]: 38%
Population Fragmented Nuclei (%) [1]: 10%
Population Healthy Nuclei (%) [1]: 73%
Population Hoechst High Intensity Objects (%) [1]: 3%
Population Membrane Permeable-Phenotype (%) [1]: 0%
Population Mitochondria Different-Phenotype (%) [1]: 1%
Population Mitotic Cells (%) [1]: 61%
Population Normal (%) [1]: 96%
Population Pyknosed Nuclei (%) [1]: 15%
Population Tubulin-Different-Phenotype (%) [1]: 29%
Total Cell Count [1]: 175
Population Apoptotic (%) [2]: 30%
Population Fragmented Nuclei (%) [2]: 25%
Population Healthy Nuclei (%) [2]: 46%
Population Membrane Permeable-Phenotype (%) [2]: 1%
Population Mitochondria Different-Phenotype (%) [2]: 10%
Population Mitotic Cells (%) [2]: 69%
Population Pyknosed Nuclei (%) [2]: 28%
Population Tubulin-Different-Phenotype (%) [2]: 50%
Total Cell Count [2]: 156
Population Apoptotic (%) [3]: 58%
Population Fragmented Nuclei (%) [3]: 18%
Population Healthy Nuclei (%) [3]: 65%
Population Hoechst High Intensity Objects (%) [3]: 3%
Population Membrane Permeable-Phenotype (%) [3]: 0%
Population Mitochondria Different-Phenotype (%) [3]: 10%
Population Mitotic Cells (%) [3]: 41%
Population Normal (%) [3]: 96%
Population Pyknosed Nuclei (%) [3]: 17%
Population Tubulin-Different-Phenotype (%) [3]: 47%
Total Cell Count [3]: 104
Population Apoptotic (%) [4]: 25%
Population Fragmented Nuclei (%) [4]: 32%
Population Healthy Nuclei (%) [4]: 47%
Population Hoechst High Intensity Objects (%) [4]: 6%
Population Membrane Permeable-Phenotype (%) [4]: 12%
Population Mitochondria Different-Phenotype (%) [4]: 3%
Population Mitotic Cells (%) [4]: 75%
Population Normal (%) [4]: 93%
Population Pyknosed Nuclei (%) [4]: 20%
Population Tubulin-Different-Phenotype (%) [4]: 59%
Total Cell Count [4]: 129
Population Apoptotic (%) [5]: 50%
Population Fragmented Nuclei (%) [5]: 13%
Population Healthy Nuclei (%) [5]: 77%
Population Hoechst High Intensity Objects (%) [5]: 2%
Population Membrane Permeable-Phenotype (%) [5]: 0%
Population Mitochondria Different-Phenotype (%) [5]: 2%
Population Mitotic Cells (%) [5]: 50%
Population Normal (%) [5]: 97%
Population Pyknosed Nuclei (%) [5]: 9%
Population Tubulin-Different-Phenotype (%) [5]: 30%
Total Cell Count [5]: 177
Population Apoptotic (%) [6]: 75%
Population Fragmented Nuclei (%) [6]: 30%
Population Healthy Nuclei (%) [6]: 48%
Population Hoechst High Intensity Objects (%) [6]: 3%
Population Membrane Permeable-Phenotype (%) [6]: 4%
Population Mitochondria Different-Phenotype (%) [6]: 12%
Population Mitotic Cells (%) [6]: 24%
Population Normal (%) [6]: 96%
Population Pyknosed Nuclei (%) [6]: 21%
Population Tubulin-Different-Phenotype (%) [6]: 54%
Total Cell Count [6]: 159
Population Apoptotic (%) [7]: 63%
Population Fragmented Nuclei (%) [7]: 17%
Population Healthy Nuclei (%) [7]: 61%
Population Hoechst High Intensity Objects (%) [7]: 3%
Population Membrane Permeable-Phenotype (%) [7]: 6%
Population Mitochondria Different-Phenotype (%) [7]: 9%
Population Mitotic Cells (%) [7]: 36%
Population Normal (%) [7]: 96%
Population Pyknosed Nuclei (%) [7]: 22%
Population Tubulin-Different-Phenotype (%) [7]: 49%
Total Cell Count [7]: 104
Population Apoptotic (%) [8]: 20%
Population Fragmented Nuclei (%) [8]: 35%
Population Healthy Nuclei (%) [8]: 40%
Population Hoechst High Intensity Objects (%) [8]: 6%
Population Membrane Permeable-Phenotype (%) [8]: 8%
Population Mitochondria Different-Phenotype (%) [8]: 4%
Population Mitotic Cells (%) [8]: 79%
Population Normal (%) [8]: 93%
Population Pyknosed Nuclei (%) [8]: 24%
Population Tubulin-Different-Phenotype (%) [8]: 63%
Total Cell Count [8]: 125
Population Apoptotic (%) [9]: 72%
Population Fragmented Nuclei (%) [9]: 16%
Population Healthy Nuclei (%) [9]: 70%
Population Hoechst High Intensity Objects (%) [9]: 2%
Population Membrane Permeable-Phenotype (%) [9]: 0%
Population Mitochondria Different-Phenotype (%) [9]: 1%
Population Mitotic Cells (%) [9]: 27%
Population Normal (%) [9]: 97%
Population Pyknosed Nuclei (%) [9]: 12%
Population Tubulin-Different-Phenotype (%) [9]: 35%
Total Cell Count [9]: 182
Population Apoptotic (%) [10]: 47%
Population Fragmented Nuclei (%) [10]: 39%
Population Healthy Nuclei (%) [10]: 48%
Population Hoechst High Intensity Objects (%) [10]: 7%
Population Membrane Permeable-Phenotype (%) [10]: 5%
Population Mitochondria Different-Phenotype (%) [10]: 12%
Population Mitotic Cells (%) [10]: 52%
Population Normal (%) [10]: 92%
Population Tubulin-Different-Phenotype (%) [10]: 55%
Total Cell Count [10]: 170
Population Apoptotic (%) [11]: 57%
Population Fragmented Nuclei (%) [11]: 24%
Population Healthy Nuclei (%) [11]: 55%
Population Hoechst High Intensity Objects (%) [11]: 3%
Population Membrane Permeable-Phenotype (%) [11]: 1%
Population Mitochondria Different-Phenotype (%) [11]: 13%
Population Mitotic Cells (%) [11]: 42%
Population Normal (%) [11]: 96%
Population Pyknosed Nuclei (%) [11]: 20%
Population Tubulin-Different-Phenotype (%) [11]: 50%
Total Cell Count [11]: 98
Population Apoptotic (%) [12]: 50%
Population Fragmented Nuclei (%) [12]: 43%
Population Healthy Nuclei (%) [12]: 45%
Population Hoechst High Intensity Objects (%) [12]: 2%
Population Membrane Permeable-Phenotype (%) [12]: 16%
Population Mitochondria Different-Phenotype (%) [12]: 8%
Population Mitotic Cells (%) [12]: 50%
Population Normal (%) [12]: 97%
Population Pyknosed Nuclei (%) [12]: 10%
Population Tubulin-Different-Phenotype (%) [12]: 78%
Total Cell Count [12]: 136
